The target of data set [1] is T1, Autotaxin (Homo sapiens, UniProt Q13822). The data set is described as follows: Inhibition of recombinant human C-terminal FLAg-tagged ATX nucleotide pyrophosphate phosphatase activity expressed in baculovirus infected sf9 cells using pNP-TMP as substrate measured every 2 mins for 1 hr by fluorescence assay.
Data set [2] has as its target T1, Autotaxin. The data set is described as follows: Competitive inhibition of recombinant human C-terminal FLAg-tagged ATX expressed in baculovirus infected sf9 cells using varying levels of FRET based FS-3 substrate at 0.5 to 2 times IC50 measured every 2 mins for 1 hr by Michaelis-Menten plot analysis.
The target of data set [3] is T2, Lysophosphatidic acid receptor 1 (Homo sapiens, UniProt Q92633). The data set is described as follows: Antagonist activity at LPA1 receptor (unknown origin) expressed in rat RH7777 cells assessed as inhibition of LPA-induced intracellular calcium level measured every 3.42 secs for 70 secs by Fura-2-AM dye based fluorescence assay. It counts as functional, cell-based. In general terms: Calcium assays in cells follow changes in intracellular calcium, usually with a dye or a luminescent sensor.

Data set [4] concerns the target T3, Lysophosphatidic acid receptor 3 (Homo sapiens) (UniProt Q9UBY5).
T3 sequence (whole entry): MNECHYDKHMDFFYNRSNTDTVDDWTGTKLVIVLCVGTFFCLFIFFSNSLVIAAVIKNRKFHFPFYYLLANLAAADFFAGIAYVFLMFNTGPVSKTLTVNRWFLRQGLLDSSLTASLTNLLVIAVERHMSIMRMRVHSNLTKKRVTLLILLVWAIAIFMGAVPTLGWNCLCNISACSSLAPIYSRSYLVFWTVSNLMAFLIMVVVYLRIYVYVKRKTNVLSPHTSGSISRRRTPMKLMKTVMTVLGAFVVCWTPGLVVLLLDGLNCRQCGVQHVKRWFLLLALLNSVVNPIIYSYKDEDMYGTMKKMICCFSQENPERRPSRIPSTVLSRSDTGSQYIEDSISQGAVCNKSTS
The data set is described as follows: Antagonist activity at LPA3 receptor (unknown origin) expressed in rat RH7777 cells assessed as inhibition of LPA-induced intracellular calcium level up to 100 uM measured every 3.42 secs for 70 secs by Fura-2-AM dye based fluorescence assay. It counts as functional, cell-based.

Data set [5] addresses Lysophosphatidic acid receptor 2 (Homo sapiens) (UniProt Q9HBW0). The data set is described as follows: Antagonist activity at LPA2 receptor (unknown origin) expressed in MEF cells assessed as inhibition of LPA-induced intracellular calcium level up to 100 uM measured every 3.42 secs for 70 secs by Fura-2-AM dye based fluorescence assay. It counts as functional, cell-based.

The target of data set [6] is Lysophosphatidic acid receptor 4 (Homo sapiens) (UniProt Q99677). The data set is described as follows: Antagonist activity at LPA4 receptor (unknown origin) expressed in CHO cells assessed as inhibition of LPA-induced intracellular calcium level up to 100 uM measured every 3.42 secs for 70 secs by Fura-2-AM dye based fluorescence assay. It counts as functional, cell-based.

Data set [7] concerns the target Lysophosphatidic acid receptor 5 (Homo sapiens) (UniProt Q9H1C0). The data set is described as follows: Antagonist activity at FLAG-tagged LPA5 receptor (unknown origin) expressed in rat B103 cells assessed as inhibition of LPA-induced intracellular calcium level up to 100 uM measured every 3.42 secs for 70 secs by Fura-2-AM dye based fluorescence assay. It counts as functional, cell-based.

Data set [8] has as its target T4, Glycerophosphocholine cholinephosphodiesterase ENPP6 (Homo sapiens) (UniProt Q6UWR7).
T4 sequence (whole entry): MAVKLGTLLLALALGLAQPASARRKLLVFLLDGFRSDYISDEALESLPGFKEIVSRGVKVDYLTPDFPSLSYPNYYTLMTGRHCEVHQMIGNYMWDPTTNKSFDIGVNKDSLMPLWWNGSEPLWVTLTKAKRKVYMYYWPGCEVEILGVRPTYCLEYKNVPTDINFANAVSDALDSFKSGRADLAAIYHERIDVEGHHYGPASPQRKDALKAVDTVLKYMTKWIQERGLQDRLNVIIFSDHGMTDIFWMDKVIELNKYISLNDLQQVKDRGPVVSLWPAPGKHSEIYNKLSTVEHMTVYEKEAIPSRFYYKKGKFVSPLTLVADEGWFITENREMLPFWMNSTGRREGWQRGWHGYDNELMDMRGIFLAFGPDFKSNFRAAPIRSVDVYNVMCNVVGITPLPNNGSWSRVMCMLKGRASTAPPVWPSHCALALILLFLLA
Briefly: Inhibition of ENPP6 (unknown origin) using pNPPC as substrate measured every 2 mins for 1 hr by […]. The gist of the method:
(§1)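 10 nM ENPP6 or ENPP7, 10 μM pNPPC, compound 0–10 μM, triplicate; ENPP6 buffer 100 mM Tris, 500 mM NaCl, 0.05% Triton pH 9.0; ENPP7 buffer 50 mM Tris, 150 mM NaCl, 10 mM taurocholate pH 8.5; 405 nm absorbance every 2 min for 1 h.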

The target of data set [9] is T5, Ectonucleotide pyrophosphatase/phosphodiesterase family member 7 (Homo sapiens) (UniProt Q6UWV6).
T5 sequence (whole entry): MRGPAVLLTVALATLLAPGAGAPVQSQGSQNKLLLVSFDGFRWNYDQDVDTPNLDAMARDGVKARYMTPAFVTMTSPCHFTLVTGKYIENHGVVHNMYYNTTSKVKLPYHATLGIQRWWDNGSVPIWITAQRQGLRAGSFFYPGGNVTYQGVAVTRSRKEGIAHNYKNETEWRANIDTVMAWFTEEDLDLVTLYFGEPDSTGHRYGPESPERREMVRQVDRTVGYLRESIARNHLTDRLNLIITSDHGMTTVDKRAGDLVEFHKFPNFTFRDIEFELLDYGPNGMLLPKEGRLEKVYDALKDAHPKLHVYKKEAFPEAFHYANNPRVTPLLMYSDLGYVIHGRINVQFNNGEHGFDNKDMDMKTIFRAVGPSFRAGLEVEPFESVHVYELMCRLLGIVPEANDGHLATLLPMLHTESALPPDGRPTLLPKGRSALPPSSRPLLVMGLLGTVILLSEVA
The data set is described as follows: Inhibition of ENPP7 (unknown origin) using pNPPC as substrate measured every 2 mins for 1 hr by […]. The gist of the method: as §1

Data set [10] concerns the target T1, Autotaxin. Briefly: Inhibition of ATX (unknown origin) expressed in human A2058 cells assessed as inhibition of LPC-induced cell invasion after 20 hrs by calcein-AM dye based matrigel-mediated Boyden chamber assay.
The test system of another data set is B16-F10. Briefly: Antitumor activity against mouse B16F10 cells implanted in C57BL/6 mouse assessed as reduction in metastatic tumor nodules on lungs at 1 mg/kg, ip administered daily up to 10 days measured on day 21. It counts as functional, organism-based. The gist of the method:
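C57BL/6 mice, 8–12 weeks, given 1 × 10^5 B16F10 cells by tail vein; 1 mg/kg i.p. daily from day 0 (before inoculation) to day 10, vehicle PBS with 1% DMSO and 50 μM charcoal-stripped mouse serum albumin; sacrifice day 21, lung nodules counted; one-way ANOVA with Bonferroni.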

Data set [11] in a line: Stability in mouse 4T1 cells assessed as parent compound remaining at 10 uM after 16 hrs by LC-MS/MS method. It counts as ADME, cell-based. The conditions noted are these: read-out: Stability. The gist of the method:
(§2)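 4T1 cells (1 × 10^4/well) attached overnight, then 10 μM compound in DMEM with 1% charcoal-stripped FBS (0.1% DMSO final); quadruplicate samples at 0, 16, 40 h, centrifuged, diethyl ether extracted twice, LC-MS/MS peak areas normalized to 0 h.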

The nature of data set [12]: Stability in mouse 4T1 cells assessed as parent compound remaining at 10 uM after 40 hrs by LC-MS/MS method. It counts as ADME, cell-based. The conditions noted are these: read-out: Stability. The gist of the method: as §2
In the next data set the test system is 4T1. Briefly: Growth inhibition of mouse 4T1 cells at 10 uM after 48 hrs by CellTiter blue assay. It counts as cell-based. The conditions noted are these: 4t1, 48 h.
Data set [13] concerns the target T1, Autotaxin. Briefly: Inhibition of ATX (unknown origin) expressed in human A2058 cells assessed as inhibition of LPC-induced cell invasion at 10 uM after 20 hrs by calcein-AM dye based matrigel-mediated Boyden chamber assay.
Data set [14] concerns the target T2, Lysophosphatidic acid receptor 1. The data set is described as follows: Agonist activity at LPA1 receptor (unknown origin) expressed in rat RH7777 cells assessed as increase in intracellular calcium level measured every 3.42 secs for 70 secs by Fura-2-AM dye based fluorescence assay. It counts as functional, cell-based.
Data set [15] addresses T1, Autotaxin. Briefly: Inhibition of ATX (unknown origin).

The source made the active and inactive calls. The calls are words filed in the database; no cut-off is given here.

Results on three compounds are retold here after ChEMBL document CHEMBL3997796 (J Med Chem, 2017).

The IC50 is the concentration that inhibits the measured activity by half. As usually defined, the EC50 is the concentration giving half of the maximal effect.

T2 sequence (Q92633 whole entry): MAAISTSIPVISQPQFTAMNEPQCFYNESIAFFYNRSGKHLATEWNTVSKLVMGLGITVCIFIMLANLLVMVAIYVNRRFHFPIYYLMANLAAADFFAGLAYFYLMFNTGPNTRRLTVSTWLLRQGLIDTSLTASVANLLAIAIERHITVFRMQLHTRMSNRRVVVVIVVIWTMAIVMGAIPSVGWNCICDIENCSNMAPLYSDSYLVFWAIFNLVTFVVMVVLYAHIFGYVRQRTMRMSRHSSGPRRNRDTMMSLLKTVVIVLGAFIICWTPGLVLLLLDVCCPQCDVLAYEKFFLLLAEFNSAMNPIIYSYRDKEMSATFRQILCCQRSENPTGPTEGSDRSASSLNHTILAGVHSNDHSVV
Sequence of Lysophosphatidic acid receptor 4 (Homo sapiens) (Q99677 whole entry): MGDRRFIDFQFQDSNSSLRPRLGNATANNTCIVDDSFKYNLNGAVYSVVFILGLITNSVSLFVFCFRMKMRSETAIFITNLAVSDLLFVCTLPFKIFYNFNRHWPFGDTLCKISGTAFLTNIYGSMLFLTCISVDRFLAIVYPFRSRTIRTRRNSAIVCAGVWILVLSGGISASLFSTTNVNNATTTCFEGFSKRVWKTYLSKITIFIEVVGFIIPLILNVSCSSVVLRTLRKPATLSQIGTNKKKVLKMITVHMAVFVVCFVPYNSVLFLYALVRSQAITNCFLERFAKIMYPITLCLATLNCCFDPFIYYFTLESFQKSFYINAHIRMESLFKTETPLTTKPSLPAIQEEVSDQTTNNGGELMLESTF
Sequence of Lysophosphatidic acid receptor 5 (Homo sapiens) (Q9H1C0 whole entry): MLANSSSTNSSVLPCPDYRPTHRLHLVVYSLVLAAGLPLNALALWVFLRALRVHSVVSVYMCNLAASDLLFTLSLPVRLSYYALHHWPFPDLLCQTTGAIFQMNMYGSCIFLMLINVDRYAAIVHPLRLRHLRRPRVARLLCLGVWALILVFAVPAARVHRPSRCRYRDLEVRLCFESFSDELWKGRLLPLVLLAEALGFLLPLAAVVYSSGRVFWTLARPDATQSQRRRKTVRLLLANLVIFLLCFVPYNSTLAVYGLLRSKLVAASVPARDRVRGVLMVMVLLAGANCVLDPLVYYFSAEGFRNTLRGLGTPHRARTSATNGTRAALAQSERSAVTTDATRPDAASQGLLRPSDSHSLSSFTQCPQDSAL
Sequence of Lysophosphatidic acid receptor 2 (Homo sapiens) (Q9HBW0 whole entry): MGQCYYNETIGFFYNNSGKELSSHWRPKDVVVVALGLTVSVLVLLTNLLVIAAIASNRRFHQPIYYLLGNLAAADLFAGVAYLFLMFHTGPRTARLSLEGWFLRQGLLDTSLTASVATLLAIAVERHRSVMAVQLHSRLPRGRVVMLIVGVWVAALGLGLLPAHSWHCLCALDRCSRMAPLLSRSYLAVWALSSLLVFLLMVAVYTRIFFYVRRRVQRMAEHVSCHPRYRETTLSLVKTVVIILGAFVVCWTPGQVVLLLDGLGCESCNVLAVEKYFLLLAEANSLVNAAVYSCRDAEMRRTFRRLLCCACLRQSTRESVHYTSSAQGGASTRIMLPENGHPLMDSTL

Consider `O=S(=O)(c1cc(C(=S)Nc2cc(F)c(F)c(F)c2)c(Cl)cc1Cl)N1CCOCC1`, for which the inhibition result (on Autotaxin [1]; in data set [4]; in data set [5]; in data set [6]; in data set [7]; in data set [8]) was “inactive” each time. Also, the inhibition result in data set [9] is “inactive”. The inhibition result at Autotaxin [2] and at Autotaxin [13] was “Active” in each case. In addition, the IC50 entry in data set [3] is on record as “Not Active”. Moreover, the inhibition entry at Autotaxin [10] was “Dose-dependent effect”. Moreover, the result in the data set on B16-F10 was Active. Also, the remaining at 16 h, 10 µM in data set [11] stood at 93.2%. Also, the remaining at 40 h, 10 µM in data set [12] worked out at 102%. In addition, in the data set on 4T1, the Activity entry is listed as “Toxic”.

Consider `CCCCCCCC/C=C\CCCCCCCC(=O)OCC(O)COP(=O)(O)O` (stereo not drawn), for which the EC50 in data set [14] came to 80 nM.

`O=C(Nc1cccc(F)c1)c1cc(S(=O)(=O)N2CCOCC2)c(Cl)cc1Cl`: the inhibition entry (on Autotaxin [1]; in data set [8]; in [9]) was “inactive” each time. On Autotaxin [2], the inhibition entry is “Active”. Further, in data set [11], the remaining at 16 h, 10 µM was 79.7%. The remaining at 40 h, 10 µM in [12] was found to be 79.5%. The IC50 on Autotaxin [15] is 116 nM.
